Measurements from ChEMBL document CHEMBL1135742, “Modification of the structure of a metallopeptide: synthesis and biological evaluation of (111)In-labeled DOTA-conjugated rhenium-cyclized alpha-MSH analogues” (J Med Chem, 2002).

Key:
Assay type in all cases: functional, organism-based
Mus musculus [1] = species on record: Mus musculus; experiment: Radioactivity uptake in the muscle was expressed as a percentage of the injected radioactive dose per gram of tissue (% ID/g) in B16/F1 Murine Melanoma-Bearing C57 Mice at 4 h
Procedure, shortened: (§1)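 C57 BL/6 female mice (7–8 weeks) carried B16/F1 tumours from 1×10^6 cells given s.c. in the right flank; tumours were ~500 mg at 9–10 days. Each mouse received […] of HPLC-purified, neutralized 111In-DOTA peptide via the tail vein. Mice were killed at 0.5, 2, 4 or 24 h pi. Tissues were weighed and γ-counted, expressed as % ID/g; ratios were tumor/tissue % ID/g.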

Mus musculus [2] = species on record: Mus musculus; experiment: Radioactivity uptake in the pancreas was expressed as a percentage of the injected radioactive dose per gram of tissue (% ID/g) in B16/F1 Murine Melanoma-Bearing C57 Mice at 2 h; procedure, shortened: as §1
Mus musculus [3] = species on record: Mus musculus; experiment: Radioactivity uptake in the pancreas was expressed as a percentage of the injected radioactive dose per gram of tissue (% ID/g) in B16/F1 Murine Melanoma-Bearing C57 Mice at 24 h; procedure, shortened: as §1
Mus musculus [4] = species on record: Mus musculus; experiment: Radioactivity uptake in the spleen was expressed as a percentage of the injected radioactive dose per gram of tissue (% ID/g) in B16/F1 Murine Melanoma-Bearing C57 Mice at 0.5 h; procedure, shortened: as §1
Mus musculus [5] = species on record: Mus musculus; experiment: Radioactivity uptake in the spleen was expressed as a percentage of the injected radioactive dose per gram of tissue (% ID/g) in B16/F1 Murine Melanoma-Bearing C57 Mice at 24 h; procedure, shortened: as §1
Mus musculus [6] = species on record: Mus musculus; experiment: Radioactivity uptake in the spleen was expressed as a percentage of the injected radioactive dose per gram of tissue (% ID/g) in B16/F1 Murine Melanoma-Bearing C57 Mice at 4 h; procedure, shortened: as §1
Mus musculus [7] = species on record: Mus musculus; experiment: Radioactivity uptake in the tumor was expressed as a percentage of the injected radioactive dose per gram of tissue (% ID/g) in B16/F1 Murine Melanoma-Bearing C57 Mice at 2 h; procedure, shortened: as §1
Mus musculus [8] = species on record: Mus musculus; experiment: Radioactivity uptake in the tumor was expressed as a percentage of the injected radioactive dose per gram of tissue (% ID/g) in B16/F1 Murine Melanoma-Bearing C57 Mice at 24 h; procedure, shortened: as §1
Mus musculus [9] = species on record: Mus musculus; experiment: Radioactivity uptake in the muscle was expressed as a percentage of the injected radioactive dose per gram of tissue (% ID/g) in B16/F1 Murine Melanoma-Bearing C57 Mice at 2 h; procedure, shortened: as §1
Mus musculus [10] = species on record: Mus musculus; experiment: Radioactivity uptake in the muscle was expressed as a percentage of the injected radioactive dose per gram of tissue (% ID/g) in B16/F1 Murine Melanoma-Bearing C57 Mice at 24 h; procedure, shortened: as §1
Mus musculus [11] = species on record: Mus musculus; experiment: Radioactivity uptake in the blood was expressed as a percentage of the injected radioactive dose per gram of tissue (% ID/g) in B16/F1 Murine Melanoma-Bearing C57 Mice at 0.5 h; procedure, shortened: as §1
Mus musculus [12] = species on record: Mus musculus; experiment: Radioactivity uptake in the blood was expressed as a percentage of the injected radioactive dose per gram of tissue (% ID/g) in B16/F1 Murine Melanoma-Bearing C57 Mice at 24 h; procedure, shortened: as §1
Mus musculus [13] = species on record: Mus musculus; experiment: Radioactivity uptake in the blood was expressed as a percentage of the injected radioactive dose per gram of tissue (% ID/g) in B16/F1 Murine Melanoma-Bearing C57 Mice at 4 h; procedure, shortened: as §1
Mus musculus [14] = species on record: Mus musculus; experiment: Radioactivity uptake in the heart was expressed as a percentage of the injected radioactive dose per gram of tissue (% ID/g) in B16/F1 Murine Melanoma-Bearing C57 Mice at 24 h; procedure, shortened: as §1
Mus musculus [15] = species on record: Mus musculus; experiment: Radioactivity uptake in the kidneys was expressed as a percentage of the injected radioactive dose per gram of tissue (% ID/g) in B16/F1 Murine Melanoma-Bearing C57 Mice at 0.5 h; settings: Kidney; procedure, shortened: as §1
Mus musculus [16] = species on record: Mus musculus; experiment: Radioactivity uptake in the kidneys was expressed as a percentage of the injected radioactive dose per gram of tissue (% ID/g) in B16/F1 Murine Melanoma-Bearing C57 Mice at 2 h; settings: Kidney; procedure, shortened: as §1
Mus musculus [17] = species on record: Mus musculus; experiment: Radioactivity uptake in the liver was expressed as a percentage of the injected radioactive dose per gram of tissue (% ID/g) in B16/F1 Murine Melanoma-Bearing C57 Mice at 2 h; procedure, shortened: as §1
Mus musculus [18] = species on record: Mus musculus; experiment: Radioactivity uptake in the liver was expressed as a percentage of the injected radioactive dose per gram of tissue (% ID/g) in B16/F1 Murine Melanoma-Bearing C57 Mice at 4 h; procedure, shortened: as §1
Mus musculus [19] = species on record: Mus musculus; experiment: Radioactivity uptake in the lungs was expressed as a percentage of the injected radioactive dose per gram of tissue (% ID/g) in B16/F1 Murine Melanoma-Bearing C57 Mice at 0.5 h; settings: Lung; procedure, shortened: as §1
Mus musculus [20] = species on record: Mus musculus; experiment: Radioactivity uptake in the lungs was expressed as a percentage of the injected radioactive dose per gram of tissue (% ID/g) in B16/F1 Murine Melanoma-Bearing C57 Mice at 24 h; settings: Lung; procedure, shortened: as §1
Mus musculus [21] = species on record: Mus musculus; experiment: Uptake Ratio of Tumor/blood (each in % ID/g) in B16/F1 Murine Melanoma-Bearing C57 Mice at 0.5 h; procedure, shortened: as §1
Mus musculus [22] = species on record: Mus musculus; experiment: Uptake Ratio of Tumor/blood (each in % ID/g) in B16/F1 Murine Melanoma-Bearing C57 Mice at 24 h; procedure, shortened: as §1
Mus musculus [23] = species on record: Mus musculus; experiment: Uptake Ratio of Tumor/blood (each in % ID/g) in B16/F1 Murine Melanoma-Bearing C57 Mice at 4 h; procedure, shortened: as §1
Mus musculus [24] = species on record: Mus musculus; experiment: Uptake Ratio of Tumor/kidneys (each in % ID/g) in B16/F1 Murine Melanoma-Bearing C57 Mice at 0.5 h; settings: Kidney; procedure, shortened: as §1
Mus musculus [25] = species on record: Mus musculus; experiment: Uptake Ratio of Tumor/kidneys (each in % ID/g) in B16/F1 Murine Melanoma-Bearing C57 Mice at 2 h; settings: Kidney; procedure, shortened: as §1
Mus musculus [26] = species on record: Mus musculus; experiment: Uptake Ratio of Tumor/liver (each in % ID/g) in B16/F1 Murine Melanoma-Bearing C57 Mice at 4 h; procedure, shortened: as §1
Mus musculus [27] = species on record: Mus musculus; experiment: Uptake Ratio of Tumor/lungs (each in % ID/g) in B16/F1 Murine Melanoma-Bearing C57 Mice at 24 h
Procedure, shortened: (§2)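 Female C57 BL/6 mice, 7–8 weeks old, carried subcutaneous right-flank B16/F1 tumors from 1×10^6 cells and were used 9–10 days later at ~500 mg tumor weight. Each received […] of HPLC-purified, pH-neutralized ¹¹¹In-DOTA peptide by tail vein. Tumor and organs were excised at the stated time, weighed and γ-counted. Each tissue was taken as % ID/g, and tumor/normal-tissue ratios were formed from these values.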

Mus musculus [28] = species on record: Mus musculus; experiment: Uptake Ratio of Tumor/lungs (each in % ID/g) in B16/F1 Murine Melanoma-Bearing C57 Mice at 4 h; procedure, shortened: as §2
Mus musculus [29] = species on record: Mus musculus; experiment: Uptake Ratio of Tumor/muscle (each in % ID/g) in B16/F1 Murine Melanoma-Bearing C57 Mice at 0.5 h; settings: Muscle tissue; procedure, shortened: as §2
Mus musculus [30] = species on record: Mus musculus; experiment: Uptake Ratio of Tumor/muscle (each in % ID/g) in B16/F1 Murine Melanoma-Bearing C57 Mice at 2 h; settings: Muscle tissue; procedure, shortened: as §2
Mus musculus [31] = species on record: Mus musculus; experiment: Uptake Ratio of Tumor/muscle (each in % ID/g) in B16/F1 Murine Melanoma-Bearing C57 Mice at 24 h; settings: Muscle tissue; procedure, shortened: as §2
Mus musculus [32] = species on record: Mus musculus; experiment: Uptake Ratio of Tumor/kidneys (each in % ID/g) in B16/F1 Murine Melanoma-Bearing C57 Mice at 4 h; settings: Kidney; procedure, shortened: as §1
Mus musculus [33] = species on record: Mus musculus; experiment: Uptake Ratio of Tumor/liver (each in % ID/g) in B16/F1 Murine Melanoma-Bearing C57 Mice at 0.5 h; procedure, shortened: as §1
Mus musculus [34] = species on record: Mus musculus; experiment: Uptake Ratio of Tumor/liver (each in % ID/g) in B16/F1 Murine Melanoma-Bearing C57 Mice at 2 h; procedure, shortened: as §1

Substance	ID/g (Mus musculus [1])	ID/g (Mus musculus [2])	ID/g (Mus musculus [3])	ID/g (Mus musculus [4])	ID/g (Mus musculus [5])	ID/g (Mus musculus [6])	ID/g (Mus musculus [7])	ID/g (Mus musculus [8])	ID/g (Mus musculus [9])	ID/g (Mus musculus [10])	ID/g (Mus musculus [11])	ID/g (Mus musculus [12])	ID/g (Mus musculus [13])	ID/g (Mus musculus [14])	ID/g (Mus musculus [15])	ID/g (Mus musculus [16])	ID/g (Mus musculus [17])	ID/g (Mus musculus [18])	ID/g (Mus musculus [19])	ID/g (Mus musculus [20])	further results
Ac-Lys(DOTA)-ReCCEHdFRWCKPV-NH2	0.017%	0.074%	0.18%	0.51%	0.21%	0.19%	8.15%	3.54%	0.02%	0.11%	1.99%	0.072%	0.082%	0.13%	23.4%	18.4%	0.24%	0.29%	1.51%	0.14%	Uptake ratio (Mus musculus [21]): 3.8; Uptake ratio (Mus musculus [22]): 67.2; Uptake ratio (Mus musculus [23]): 88.7; Uptake ratio (Mus musculus [24]): 0.3; Uptake ratio (Mus musculus [25]): 0.46; Uptake ratio (Mus musculus [26]): 20.8; Uptake ratio (Mus musculus [27]): 22.9; Uptake ratio (Mus musculus [28]): 48.4; Uptake ratio (Mus musculus [29]): 17.6; Uptake ratio (Mus musculus [30]): 468; Uptake ratio (Mus musculus [31]): 13.3; Uptake ratio (Mus musculus [32]): 0.28; Uptake ratio (Mus musculus [33]): 10.7; Uptake ratio (Mus musculus [34]): 33.3
DOTA-ReCCEHdFRWCKPVD-OH	0.047%	0.029%	0.017%	0.29%	0.043%	0.16%	8.29%	2.48%	0.13%	0.082%	1.33%	0.018%	0.051%	0.017%	11.5%	8.07%	0.16%	0.16%	1.16%	0.035%	Uptake ratio (Mus musculus [21]): 6.8; Uptake ratio (Mus musculus [22]): 65.5; Uptake ratio (Mus musculus [23]): 199; Uptake ratio (Mus musculus [24]): 0.78; Uptake ratio (Mus musculus [25]): 1.1; Uptake ratio (Mus musculus [26]): 46.8; Uptake ratio (Mus musculus [27]): 105; Uptake ratio (Mus musculus [28]): 104; Uptake ratio (Mus musculus [29]): 38.2; Uptake ratio (Mus musculus [30]): 102; Uptake ratio (Mus musculus [31]): 27.3; Uptake ratio (Mus musculus [32]): 0.91; Uptake ratio (Mus musculus [33]): 20.7; Uptake ratio (Mus musculus [34]): 51.3
